≈ marks a conversion by molar mass, not a printed value. Calls of active or inactive are those of the source. The calls are words filed in the database; no cut-off is given here.
Key:
Plasmodium falciparum [1] = assay: Antimalarial activity after 72 hrs against chloroquine-resistant Plasmodium falciparum W2 by pLDH activity; format: functional, organism-based; details: W2, 72 h
Outline: (§1)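 P. falciparum-infected red cells (2% parasitemia, 2% hematocrit) in RPMI-1640 with 10% human serum and 60 μg/mL amikacin, exposed to serial sample concentrations. Gassed with 90% N2/5% O2/5% CO2, incubated 37 °C for 72 h. Parasite LDH activity read colorimetrically with Malstat reagent.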

Candida albicans [2] = assay: Antimicrobial activity against Candida albicans ATCC 90028 by NCCLS method; format: functional, organism-based
Outline: (§2)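 Samples serially diluted in 20% DMSO/saline, tested in duplicate. Inocula set by OD630: C. albicans RPMI pH 4.5, 1·10^4 CFU/mL; C. neoformans Sabouraud dextrose, 1·10^5; MRSA cation-adjusted Mueller-Hinton pH 7.3, 5·10^5; M. intracellulare 7H9/OADC + 5% Alamar Blue pH 7.3, 2·10^6; A. fumigatus RPMI pH 7.3 + 5% Alamar Blue, 3·10^4.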

[3] = test system: Mycobacterium intracellulare; assay: Antimicrobial activity against Mycobacterium intracellular ATCC 23068 by alamar blue assay; format: functional, organism-based
Outline: as §2, with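 “3·10^4. Read at 630 nm or 544ex/590em before and after incubation.” for “3·10^4.”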

Cryptococcus neoformans [4] = assay: Antimicrobial activity against Cryptococcus neoformans ATCC 90113 by NCCLS method; format: functional, organism-based; outline: as §2
[5] = Selectivity index, IC50 for african green monkey (Cercopithecus aethiops) Vero cells to IC50 for […]; format: functional
Outline: (§3)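 Selectivity index = IC50 against VERO cells divided by IC50 against P. falciparum (D6 or W2, respectively), each from the corresponding in-house assay.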

Plasmodium falciparum [6] = assay: Antimalarial activity after 72 hrs against […] Plasmodium falciparum D6 by pLDH activity; format: functional, organism-based; details: D6, 72 h; outline: as §1
Staphylococcus aureus [7] = assay: Antimicrobial activity against methicillin-resistant Staphylococcus aureus ATCC 43300 by NCCLS method; format: functional, organism-based; outline: as §2
Leishmania donovani = assay: Antileishmanial activity against Leishmania donovani promastigotes after 48 hrs by alamar blue assay; format: functional, organism-based
Vero [8] = assay: Cytotoxicity against african green monkey Vero cells at 4760 ng/mL; format: cell-based, Chlorocebus sabaeus
[9] = Selectivity index, IC50 for african green monkey (Cercopithecus aethiops) Vero cells to IC50 for chloroquine-sensitive Plasmodium falciparum D6; format: functional; outline: as §3
Aspergillus fumigatus [10] = assay: Antimicrobial activity against Aspergillus fumigatus ATCC 90906 by alamar blue assay; format: functional, organism-based; outline: as §2
Candida albicans [11] = assay: Antimicrobial activity against Candida albicans ATCC 90028 by NCCLS method in presence of 5% human serum; format: functional, organism-based
Aspergillus fumigatus [12] = assay: Antimicrobial activity against Aspergillus fumigatus ATCC 90906 by alamar blue assay in presence of 5% human serum; format: functional, organism-based
Cryptococcus neoformans [13] = assay: Antimicrobial activity against Cryptococcus neoformans ATCC 90113 by NCCLS method in presence of 5% human serum; format: functional, organism-based
[14] = test system: Mycobacterium intracellulare; assay: Antimicrobial activity against Mycobacterium intracellular ATCC 23068 by alamar blue assay in presence of 5% human serum; format: functional, organism-based
Staphylococcus aureus [15] = assay: Antimicrobial activity against methicillin-resistant Staphylococcus aureus ATCC 43300 by NCCLS method in presence of 5% human serum; format: functional, organism-based
[16] = Toxicity in RBC assessed as hemolysis; format: cell-based; details: Erythrocyte
KB = assay: Cytotoxicity against human KB cells after 48 hrs by neutral red assay; format: functional, cell-based
Outline: (§4)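 Cells seeded at 25,000/well, incubated 24 h, then exposed to samples for 48 h. Viable cells measured by Neutral Red uptake. IC50 from logarithmic plots of growth inhibition vs concentration. Doxorubicin positive control, DMSO vehicle control.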

SK-MEL = assay: Cytotoxicity against human SK-MEL cells after 48 hrs by neutral red assay; format: functional, cell-based; outline: as §4
Vero [17] = assay: Cytotoxicity against african green monkey Vero cells after 48 hrs by neutral red assay; format: cell-based, Chlorocebus sabaeus; details: Chlorocebus sabaeus, Vero, 48 h; read-out: IC50; outline: as §4
SK-OV-3 = assay: Cytotoxicity against human SKOV3 cells after 48 hrs by neutral red assay; format: functional, cell-based; details: SK-OV-3, 48 h; outline: as §4
BT-549 = assay: Cytotoxicity against human BT549 cells after 48 hrs by neutral red assay; format: functional, cell-based; details: BT-549, 48 h; outline: as §4
LLC-PK1 = assay: Cytotoxicity against pig LLC-PK1 cells after 48 hrs by neutral red assay; format: cell-based, Sus scrofa; details: Sus scrofa, LLC-PK1, 48 h; read-out: IC50; outline: as §4
[18] = Candida albicans, ATCC 90028, read-out: IC50
[19] = Aspergillus fumigatus, ATCC 90906, read-out: IC50

Work on C[C@H]1N[C@@H](CCCCCCCCCCC2=C[C@@H](CCCCCCCCCC[C@@H]3CC[C@H](O)[C@@H](C)N3)[C@@H]3CCCN3C2)CC[C@H]1O.Cl.Cl yielded an IC50 (Plasmodium falciparum [1]) of 0.29 µg/mL, an IC50 (Candida albicans [2]; [18]) of 7.5 µg/mL and an IC50 [3] of 10 µg/mL. For the same molecule, the IC50 (Cryptococcus neoformans [4]) was 0.85 µg/mL, the MFC (Cryptococcus neoformans [4]) was 2.5 µg/mL and the MIC (Cryptococcus neoformans [4]) was 1.25 µg/mL. The “Ratio IC50” value [5] was >16.4, the IC50 (Plasmodium falciparum [6]) was 0.38 µg/mL and the IC50 (Staphylococcus aureus [7]) was 3 µg/mL. The IC50 (Leishmania donovani) was 0.7 µg/mL, the IC90 (Leishmania donovani) was 1.2 µg/mL and the IC50 (Vero [8]) was “Non-toxic”. The “Ratio IC50” value [9] was >12.5 and the IC50 (Aspergillus fumigatus [10]; [19]) was 6.5 µg/mL.

With C[C@@H]1N[C@H](CCCCCCCCCCC2=C[C@@H](CCCCCCCCCC[C@@H]3CC[C@@H](O)[C@H](C)N3)[C@@H]3CCCN3C2)CC[C@H]1O.Cl.Cl the IC50 (Candida albicans [2]) was “Not Active”, the IC50 [3] was 9.5 µg/mL and the MIC [3] was 20 µg/mL. For the same molecule, the IC50 (Cryptococcus neoformans [4]) was 2 µg/mL, the “Ratio IC50” value [5] was >8.5 and the IC50 (Plasmodium falciparum [6]) was 0.6 µg/mL. The IC50 (Staphylococcus aureus [7]) was 3 µg/mL, the IC90 (Leishmania donovani) was 7 µg/mL and the IC50 (Vero [8]) was “Non-toxic”. For the same molecule, the “Ratio IC50” value [9] was >7.9 and the IC50 (Aspergillus fumigatus [10]) was “Not Active”.

For C[C@@H]1N[C@H](CCCCCCCCCCC2=C[C@@H](CCCCCCCCCC[C@@H]3CC[C@@H](O)[C@H](C)N3)[C@@H]3CCCN3C2)CC[C@H]1O, the MFC (Candida albicans [2]) was “inactive”, the MIC (Candida albicans [2]) was “inactive” and the Activity (Candida albicans [11]) was “Active”. The Activity (Aspergillus fumigatus [12]) was “Active”, the MBC [3] was “inactive” and the Activity (Cryptococcus neoformans [13]) was “Active”. The Activity [14] was “Active”, the MFC (Aspergillus fumigatus [10]) was “inactive” and the MIC (Aspergillus fumigatus [10]) was “inactive”. For the same molecule, the Activity (Staphylococcus aureus [15]) was “Active”.

In the case of C[C@H]1N[C@@H](CCCCCCCCCCC2=C[C@@H](CCCCCCCCCC[C@@H]3CC[C@H](O)[C@@H](C)N3)[C@@H]3CCCN3C2)CC[C@H]1O, the MFC (Candida albicans [2]) is reported as “inactive”, the MIC (Candida albicans [2]) is reported as “inactive” and the Activity (Candida albicans [11]) is reported as “Active”. The Activity (Aspergillus fumigatus [12]) was “Active”, the MBC [3] was “inactive” and the MIC [3] was “inactive”. The Activity (Cryptococcus neoformans [13]) was “Active”, the MBC (Staphylococcus aureus [7]) was “inactive” and the Activity [14] was “Active”. The MFC (Aspergillus fumigatus [10]) was “inactive” and the Activity (Staphylococcus aureus [15]) was “Active”.

With C[C@@H]1[C@H](O)[C@@H](C)/C=C/C=C/C=C/C=C/C=C/C=C/C=C/[C@H](O[C@@H]2O[C@H](C)[C@@H](O)[C@H](N)[C@@H]2O)C[C@@H]2O[C@](O)(C[C@@H](O)C[C@@H](O)[C@H](O)CC[C@@H](O)C[C@@H](O)CC(=O)O[C@H]1C)C[C@H](O)[C@H]2C(=O)O [AMPHOTERICIN B] the MIC (Candida albicans [2]; Candida albicans, ATCC 90028) was 0.63 µg/mL (≈ 0.682 µM), the IC50 (Candida albicans [2]; [18]) was 0.35 µg/mL (≈ 0.379 µM) and the IC50 [16] was 3.9 µg/mL (≈ 4.22 µM). The IC50 (KB) was > 25 µg/mL, the IC50 (SK-MEL) was 5 µg/mL (≈ 5.41 µM) and the IC50 (Cryptococcus neoformans [4]) was 0.45 µg/mL (≈ 0.487 µM). The IC50 (Vero [17]) was 7.5 µg/mL (≈ 8.12 µM), the IC50 (SK-OV-3) was > 25 µg/mL and the MIC (Aspergillus fumigatus [10]; Aspergillus fumigatus, ATCC 90906) was 0.63 µg/mL (≈ 0.682 µM). It also gave an IC50 (Aspergillus fumigatus [10]; [19]) of 0.4 µg/mL (≈ 0.433 µM) and an IC50 (BT-549) of 5.5 µg/mL (≈ 5.95 µM).

In the case of C[C@@H]1CC[C@H]2[C@@H](C)C(=O)O[C@@H]3O[C@@]4(C)CC[C@@H]1[C@]32OO4 [ARTEMISININ], the IC50 (LLC-PK1) is reported as 0.6 µg/mL (≈ 2.13 µM), the IC50 (Vero [17]) is reported as > 4.76 µg/mL and the IC50 (Plasmodium falciparum [6]) is reported as 0.016 µg/mL (≈ 0.0567 µM). For the same molecule, the IC50 (Vero [8]) was “Non-toxic”.

In the case of CCN(CC)CCCC(C)Nc1ccnc2cc(Cl)ccc12 (configuration not stated) [CHLOROQUINE], the IC50 (Vero [8]) is reported as “Non-toxic”.
